Only some compounds are listed: those with a hit (about 0.88% of all), similar ones and a draw of the others.
CCR6 antagonist = antagonists of human CCR6 receptor; P51684; CHO-K1 CCR6 PathHunter beta-arrestin, luminescence, CCL20-stimulated; inhibition, % at 20 µM; hit rate 0.49% among 340,000; AID 493098;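 active = compounds whose inhibition of the agonist-driven luminescence signal at 20 µM reaches about 50%, limit read from the data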;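 note: cells stimulated with CCL20 at 14 nM final; plate controls were DMSO with CCL20 for no effect and DMSO without agonist for full effect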
PKA-R1A activ = activates the PKA-R1A holoenzyme complex; P00514+P68181; PKA-R1A dissociation, Cy5-IP20 fluorescence polarization; scaled: DMSO 0%, 113 µM cGMP 100%; activation, % at 11.4 µM; hit rate 0.083% among 340,000; AID 504707;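 active = percent activation above the mean of all tested compounds plus 3 SD, cut at about 19% in these data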;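 note: higher means more PKAc released from R1A so a rise in polarization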
APJ agonist = activates the human apelin receptor APJ. AID 2520. hit rate 0.11% among 330,000. activation, % at 20 µM. CHO-K1 APJ PathHunter beta-arrestin, luminescence; 0% DMSO wells, 100% apelin. P35414;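 active = activation more than six SD over the plate average, tested at 20 µM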;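 note: 0% = DMSO alone and 100% = apelin-13 at 10 nM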
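Assay system – PathHunter CHO-K1 APJ (AGTRL-1) beta-arrestin reporter cells · Compound – one dose, 20 µM compound, 1% DMSO · Timing – compound 90 min 25 °C, reagent 1 h · Measured by – luminescence from split beta-galactosidase complementation, Galacton Star/Emerald II substrate · Measure – beta-arrestin recruitment to APJ as agonist activity, luminescent signal · Benchmarks – DMSO vs Apelin-13 10 nM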
APJ antag = APJ receptor antagonism. P35414. CHO-K1 APJ beta-arrestin complementation, luminescence. inhibition, % at 20 µM. hit rate 0.32% among 330,000;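 active = inhibition above about 40% at 20 µM, limit read from the data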;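 note: cells challenged with 10 nM apelin-13 agonist together with compound; plate controls were apelin-13 plus DMSO wells for no effect and DMSO wells lacking apelin-13 for full effect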
PKA-R2B activ = activates the human PKA-R2B holoenzyme complex; PKA-R2B holoenzyme dissociation, Cy5-IP20 fluorescence polarization; R2B truncated from residue 108, S112A mutant; 0% DMSO only, 100% 113 µM cGMP; activation, % at 11.4 µM; hit rate 0.079% among 340,000; AID 504700;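 active = activation above a cutoff set at the mean over all compounds plus 3 SD, cut at about 18% in these data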;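 note: higher means more holoenzyme dissociation and a rise in polarization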
CXCR6 block = blocks human CXCR6 beta-arrestin recruitment. O00574. CHO-K1 PathHunter CXCR6 beta-arrestin, luminescence. inhibition, % at 20 µM. hit rate 0.36% among 360,000. AID 602244; in the data active = inhibition above about 34%, passing the limit was not always enough;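 note: antagonist mode with CXCL16 agonist at 10 nM final; 0% = 10 nM CXCL16 with DMSO and 100% = unstimulated wells without agonist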
Target sequence (O00574 whole entry, looked up): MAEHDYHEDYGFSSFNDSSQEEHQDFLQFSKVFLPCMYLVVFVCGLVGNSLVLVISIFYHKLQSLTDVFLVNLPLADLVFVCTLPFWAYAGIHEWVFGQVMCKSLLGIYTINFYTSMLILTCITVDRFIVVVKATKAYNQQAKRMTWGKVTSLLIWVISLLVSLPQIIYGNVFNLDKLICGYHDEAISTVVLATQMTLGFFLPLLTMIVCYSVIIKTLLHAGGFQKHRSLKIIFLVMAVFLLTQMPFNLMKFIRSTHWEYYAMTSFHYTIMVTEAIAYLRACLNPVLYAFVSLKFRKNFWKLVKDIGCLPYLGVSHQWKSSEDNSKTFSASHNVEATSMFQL
APJ antag conf = confirmation of human APJ apelin receptor antagonists; hit rate 66% among 950; inhibition, % at 20 µM; shares compounds with APJ antag; APJ beta-arrestin recruitment, luminescence, antagonist mode; in the data active = inhibition above about 50%
R2B FP artifact = counter-screen for PKA-R2B activators: fluorescence polarization artifacts; FP artifact counterscreen; activation, % at 11.4 µM; AID 504796; hit rate 6% among 270; shares compounds with PKA-R2B activ; in the data active = activation above about 20%;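 note: Cy5 labelled IP20 peptide probe with compound but no PKA protein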
PKA-R2B confirm = confirmation of human PKA-R2B complex activators | shares compounds with PKA-R2B activ | fluorescence polarization, activation | activation, % at 11.4 µM | hit rate 9% among 270; in the data active = activation above about 19%
Target sequence (P31323 whole entry, looked up): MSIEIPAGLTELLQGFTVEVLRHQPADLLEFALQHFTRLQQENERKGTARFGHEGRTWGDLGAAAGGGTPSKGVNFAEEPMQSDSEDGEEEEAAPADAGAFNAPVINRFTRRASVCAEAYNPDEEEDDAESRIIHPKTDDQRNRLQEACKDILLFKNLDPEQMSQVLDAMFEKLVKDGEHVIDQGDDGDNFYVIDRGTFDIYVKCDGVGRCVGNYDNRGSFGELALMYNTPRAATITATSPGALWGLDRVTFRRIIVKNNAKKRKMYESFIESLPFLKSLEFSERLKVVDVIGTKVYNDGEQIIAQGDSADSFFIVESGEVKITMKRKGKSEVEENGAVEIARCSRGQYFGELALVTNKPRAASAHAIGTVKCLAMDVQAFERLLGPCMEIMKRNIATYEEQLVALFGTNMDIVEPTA
CXCR6 antag conf = confirmation of human CXCR6 receptor antagonists; shares compounds with CXCR6 block; CHO-K1 CXCR6 PathHunter beta-arrestin, luminescence; inhibition, % at 20 µM; hit rate 65% among 700; AID 602409;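 active = mean inhibition over four retests above 40%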;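 note: receptor stimulated with 10 nM CXCL16 agonist; beta-galactosidase fragment complementation upon beta-arrestin recruitment to receptor; plate controls were CXCL16 plus DMSO for no effect and DMSO without CXCL16 for full effect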
Numbers without * were called inactive; . = no result given.

SMILES	CCR6 antagonist	PKA-R1A activ	APJ agonist	APJ antag	PKA-R2B activ	CXCR6 block	APJ antag conf	CXCR6 antag conf	others
COc1ccc(NC(=O)/C(Cl)=C(/Cl)S(=O)Cc2ccccc2)cn1 (stereo not given)	90.1*	1.6	-9.7	86.3*	9.5	80.8*	100.1*	88.3*
COc1ccc(CC(=O)OCC(=O)c2ccc(S(=O)(=O)N3CCCCC3)cc2)cc1	64.8*	-7.6	-10.7	71.4*	-7.8	48.3*	70.2*	23.7
COCCNC(=O)CN(Cc1ccccc1)C(=O)CCC(=O)Nc1nccs1	6.2	0.0	-1.6	8.2	19.1*	4.6	.	.	R2B FP artifact=2.4;PKA-R2B confirm=-4.3
Cc1ccc2cccc(OC(=O)c3c(F)cccc3Cl)c2n1	.	.	.	.	.	2.4	.	.
c1ccc(Nc2nc(NCC3CCCO3)c3ccccc3n2)cc1 (stereo not given)	-10.9	-3.1	0.8	-52.2	1.7	-5.4	.	.
CCCNC(=O)c1cc(C2CCCN(C(=O)c3cc(F)ccc3C)C2)on1 (stereo not given)	.	.	.	.	.	2.7	.	.
Cn1c(=O)[nH]c(=O)c2c1nc(Sc1nc3ccccc3s1)n2Cc1ccccc1	68.1*	-6.8	-10.5	53.7*	-0.1	51.6*	49.5	53.7*
Cc1ccc(N2C(=O)c3cccc4c([N+](=O)[O-])ccc(c34)C2=O)c2cccnc12	20.8	2.1	3.2	-15.6	-8.0	2.8	.	.
Cc1ccc(S(=O)(=O)N2CCN(C(=S)NCc3ccc4c(c3)OCO4)CC2)cc1	8.0	-0.4	-1.9	12.3	-6.1	4.9	.	.
O=C(O)c1cccc(NC(=S)NC(=O)c2cncc(Br)c2)c1	42.3	-7.5	-3.7	42.8*	-5.3	58.1*	81.4*	26.7
O=C(N1CCN(c2ccccn2)CC1)N1c2ccccc2Sc2ccccc21	17.2	0.6	-5.4	16.6	0.3	13.4	.	.
COC(=O)c1c[nH]n2c(=O)cc(CCl)nc12	-3.6	5.7	-1.4	11.3	20.1*	3.3	.	.	R2B FP artifact=-0.4;PKA-R2B confirm=0.9
COc1cc(C2C(C#N)=C(N)Oc3n[nH]c(-c4cccnc4)c32)cc(Br)c1O (stereo not given)	64.6*	4.7	-7.8	56.3*	5.4	46.4*	75.5*	51.6*
O=C(NC1CCCCC1)c1cc(S(=O)(=O)N2CCOCC2)c(Cl)cc1Cl	5.8	0.8	0.6	-0.4	-0.8	-1.7	.	.
C/C(=N\NC(=O)COc1ccccc1-c1ccccc1)c1ccccn1	89.2*	-4.9	-9.9	61.7*	1.4	66.4*	88.2*	102.3*
CCN1C(=O)/C(=c2\o/c(=C3\C=Cc4ccccc4N3CC)c(=O)n2CC)SC1=S	28.2	2.4	.	.	-6.2	5.0	.	.
O=C1CCCC2=C1C(c1ccsc1)CC(=O)N2c1ccccc1F (stereo not given)	2.5	-8.2	-3.4	16.5	-14.5	-1.9	.	.
CC(C)[C@H](NC(=O)c1ccccc1)C(=O)OCC(=O)c1ccc(S(=O)(=O)N2CCCCC2)cc1	54.2*	4.4	-24.7	47.1*	-5.0	43.6*	21.3	32.0
CCC(=O)N1Cc2cc(C(=O)Nc3nccs3)nc(-c3cccc(-c4ccccc4OC)c3)c2[C@H]1CCO	.	.	.	.	.	-4.0	.	.
Brc1ccc2cccnc2c1	2.2	5.7	2.4	-18.9	23.0*	-1.6	.	.	R2B FP artifact=-0.6;PKA-R2B confirm=0.3
CC(C)c1ccc(O)c(NC(=S)NC(=O)c2cccnc2)c1	69.4*	14.9	-9.8	58.6*	-8.7	59.5*	83.7*	67.4*
Cc1ccc(C(=O)O/N=C/c2c(N3CCOCC3)n(C)c3ccccc23)cc1	-39.5	2.0	6.3	-64.6	8.6	-10.1	.	.
O=[N+]([O-])c1ccccc1N=Nc1ccc(O)cc1O	49.6	.	.	.	.	35.6	.	.
O=C(NCCc1ccccc1)C(=O)c1c(-c2ccccc2)[nH]c2ccccc12	-1.2	-16.7	-1.8	9.1	-6.0	-7.4	.	.
CC(=O)NCCc1c[nH]c2ccc(OCc3ccccc3)cc12	-5.4	.	-1.8	8.3	.	-3.0	.	.
SMILES	CCR6 antagonist	PKA-R1A activ	APJ agonist	APJ antag	PKA-R2B activ	CXCR6 block	APJ antag conf	CXCR6 antag conf	others
COc1ccc2c(c1)[C@H]1[C@H](CO2)[C@H](c2ccccc2)[C@@]2(C)C(=O)N[C@H](C)C(=O)N12	-3.0	-0.8	.	.	-2.8	7.3	.	.
CC1(C)CC(=O)C(C=Nc2ccc(C(=O)c3ccccc3)cc2N=CC2=C(O)CC(C)(C)CC2=O)=C(O)C1	111.0*	-3.0	-17.8	119.7*	-8.3	103.4*	155.7*	114.5*
CCOc1ccc(OCc2cccc(C(=O)O)c2)cc1	-26.7	-10.7	-3.9	8.5	20.2*	6.0	.	.	R2B FP artifact=3.1;PKA-R2B confirm=2.2
Cc1ccccc1-c1nc(Cc2ccc(Cl)cc2)no1	28.0	-2.1	-5.6	7.3	19.3*	0.9	.	.	R2B FP artifact=-1.9;PKA-R2B confirm=-0.9
O=c1cc(CSc2ccc(Cl)cc2)nc(-c2ccccn2)[nH]1	79.1*	-8.5	-11.4	51.0*	3.0	54.3*	69.8*	68.1*
CC(=O)Nc1cccc(C(=O)OCC(=O)c2ccc(S(=O)(=O)N3CCCCC3)cc2)c1	54.2*	-10.9	-17.7	49.2*	7.4	42.2*	71.3*	13.8
O=C(O)CSc1cccc[n+]1[O-]	1.3	-2.5	-0.5	15.5	-1.8	2.2	.	.
O=C(Cn1c(NCCO)nc2ccccc21)Nc1ccc2c(c1)OCCCO2	3.8	1.1	-2.8	9.8	7.4	5.6	.	.
CC(=O)OCCCNc1cc(Sc2nc3ccccc3s2)c2nonc2c1[N+](=O)[O-]	103.5*	-3.2	-6.1	76.7*	-2.6	93.4*	101.2*	103.2*
Cc1ccc2nc(SCC(=O)O)nc(C)c2c1	7.7	6.9	-4.8	-19.0	20.2*	-2.4	.	.	R2B FP artifact=2.5;PKA-R2B confirm=2.0
CCCNC(=O)OC1CC2CC1[C@H]1CCCCN1C2=O (stereo not given in full)	.	.	.	.	.	-2.3	.	.
Cc1cc(O)ccc1NC(=S)NC(=O)c1cncc(Br)c1	70.4*	-12.1	-7.5	43.5*	-5.2	51.0*	82.4*	48.0*
CCc1nnc(NC(=O)CSc2nnc(C)n2-c2ccc(C)cc2)s1	8.5	-0.6	-2.8	13.3	18.8*	8.8	.	.	R2B FP artifact=4.2;PKA-R2B confirm=1.4

Source: PubChem BioAssay
